Ten compounds from ChEMBL document CHEMBL3244193, “Design of species- or isozyme-specific enzyme inhibitors. 3. Species and isozymic differences between mammalian and bacterial adenylate kinases in substituent tolerance in an enzyme-substrate complex” (J Med Chem, 1979) can be followed below.

Test [1] deals with T1, Adenylate kinase isoenzyme 1 (Rattus norvegicus, UniProt P39069).
T1 sequence (P39069 whole entry): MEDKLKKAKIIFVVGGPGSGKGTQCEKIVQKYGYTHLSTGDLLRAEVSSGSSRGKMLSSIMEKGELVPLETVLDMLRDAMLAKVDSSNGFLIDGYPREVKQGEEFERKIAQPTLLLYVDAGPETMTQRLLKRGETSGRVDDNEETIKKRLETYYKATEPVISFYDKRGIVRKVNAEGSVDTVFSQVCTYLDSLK
Description: Noncompetitive inhibition of Sprague-Dawley rat muscle adenylate kinase by Lineweaver-Burk plot analysis. The conditions noted are these: read-out: I50. In short, it runs like this:
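Enzyme source: rat skeletal muscle homogenized in KHPO4/glucose/EDTA/dithioerythritol/glycerol buffer and spun 1 h at 90000g, 2 °C. Electrofocused at pH 6-8; the AK zone (pI 6.4) was dialyzed as for the liver isozymes and held at 4 °C.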

Test [2] concerns the target Adenylate kinase 2, mitochondrial (Rattus norvegicus, UniProt P29410). Description: Competitive inhibition of Sprague-Dawley rat liver adenylate kinase 2 by Lineweaver-Burk plot analysis. In short, it runs like this: (§1)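 Inhibition constants from the coupled NADH assay (A340, 23 °C, 0.25 mM AMP, pH 7.6). Two inhibitor levels were each run against five or more ATP levels: 0.1-0.8 mM for AK II/III, 0.15-1.1 mM for muscle AK. Ki applies to ATP-competitive inhibition and I50 to noncompetitive inhibition.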

Test [3] addresses GTP:AMP phosphotransferase AK3, mitochondrial (Rattus norvegicus, UniProt P29411). Description: Competitive inhibition of Sprague-Dawley rat liver adenylate kinase 3 by Lineweaver-Burk plot analysis. In short, it runs like this:
as §1

The nature of test [4]: Noncompetitive inhibition of Escherichia coli adenylate kinase by Lineweaver-Burk plot analysis. The following applies: read-out: I50. In short, it runs like this:
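E. coli B AK partially purified by ammonium sulfate fractionation and DEAE-cellulose chromatography; the single AK-active protein had pI 4.9. ATP KM was 0.06 mM with AMP at 0.13–0.29 mM in the coupled NADH assay (A340, 23 °C, pH 7.6 Tris).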

Sequence of GTP:AMP phosphotransferase AK3, mitochondrial (P29411 whole entry): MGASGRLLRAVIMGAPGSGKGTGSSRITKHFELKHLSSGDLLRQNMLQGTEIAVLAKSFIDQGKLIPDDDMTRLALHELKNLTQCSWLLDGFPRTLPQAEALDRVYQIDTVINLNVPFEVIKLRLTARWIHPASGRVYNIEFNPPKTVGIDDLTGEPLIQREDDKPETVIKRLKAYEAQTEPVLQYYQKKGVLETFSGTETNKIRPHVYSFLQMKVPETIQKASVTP

Broadly, the Ki is the dissociation constant of the complex between target and ligand, obtained from inhibition or displacement. Take `CCCCSc1nc2c(N)ncnc2n1[C@@H]1O[C@H](COP(=O)(O)OP(=O)(O)OP(=O)(O)O)[C@@H](O)[C@H]1O`: in test [1], the IC50 amounted to 6200 µM. Also, the Ki was 75 µM in test [2] and 60 µM in test [3].
The like results for `CSc1nc2c(N)ncnc2n1[C@@H]1O[C@H](COP(=O)(O)OP(=O)(O)OP(=O)(O)O)[C@@H](O)[C@H]1O` were, in that order, 5950 µM, 320 µM and 360 µM.
Consider `CCSc1nc2c(N)ncnc2n1[C@@H]1O[C@H](COP(=O)(O)OP(=O)(O)OP(=O)(O)O)[C@@H](O)[C@H]1O`, for which, in test [4], the IC50 turned out to be 5900 µM. Besides, the Ki in test [2] worked out at 80 µM; in test [3], 50 µM.
Take `CCCSc1nc2c(N)ncnc2n1[C@@H]1O[C@H](COP(=O)(O)OP(=O)(O)OP(=O)(O)O)[C@@H](O)[C@H]1O`: the IC50 in test [1] is 6150 µM; in test [4], 4700 µM. Also, the inhibition constant Ki came out at 55 µM in test [2] and 65 µM in test [3].
For the compound `CCCCCSc1nc2c(N)ncnc2n1[C@@H]1O[C@H](COP(=O)(O)OP(=O)(O)OP(=O)(O)O)[C@@H](O)[C@H]1O`, the inhibitory constant (Ki) was found to be 80 µM in test [2] and 60 µM in test [3].
The like results for `Nc1ncnc2c1nc(SCCO)n2[C@@H]1O[C@H](COP(=O)(O)OP(=O)(O)OP(=O)(O)O)[C@@H](O)[C@H]1O` were, in that order, 250 µM and 220 µM.
Taken in the same sequence, the figures for `Nc1ncnc2c1nc(SCCCCO)n2[C@@H]1O[C@H](COP(=O)(O)OP(=O)(O)OP(=O)(O)O)[C@@H](O)[C@H]1O` were 145 µM and 130 µM.
Turning to `Nc1ncnc2c1nc(Sc1ccccc1)n2[C@@H]1O[C@H](COP(=O)(O)OP(=O)(O)OP(=O)(O)O)[C@@H](O)[C@H]1O`, affinity in test [2] was put at a Ki of 320 µM.
Turning to `O=C(CI)NCCCCCNc1ncnc2c1ncn2[C@@H]1O[C@H](COP(=O)(O)OP(=O)(O)OP(=O)(O)O)[C@@H](O)[C@H]1O`, the IC50 in test [4] came out at 4750 µM.
Consider `CC(=O)NCCCCCCNc1ncnc2c1ncn2[C@@H]1O[C@H](COP(=O)(O)OP(=O)(O)OP(=O)(O)O)[C@@H](O)[C@H]1O`, for which the IC50 in test [1] was 12900 µM. The same compound had a Ki in test [3] of 4750 µM.
